pEC50, pIC50: −log10 of the molar value.
Columns and labels:
Homo sapiens [1] = species: Homo sapiens; experiment: Selectivity for human 5HT3 receptor over human alpha7 nAChR
Brain [2] = experiment: Drug level in DBA/2 mouse brain at 30 umol/kg, po after 4 hrs; assay type: ADME, organism-based; details: in vivo
How it was run: (§1)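 Mice (n = 6) dosed 30 µmol/kg po. Brain and plasma levels measured at 1 h and 4 h after dosing, reported as pmol/g.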

[3] = biological target: Neuronal acetylcholine receptor subunit alpha-7 (Homo sapiens, UniProt P36544); experiment: Agonist activity at human recombinant alpha7 nAChR expressed in rat GH3 cells by calcium influx assay; assay type: functional, cell-based
Sequence of Neuronal acetylcholine receptor subunit alpha-7 (P36544 whole entry): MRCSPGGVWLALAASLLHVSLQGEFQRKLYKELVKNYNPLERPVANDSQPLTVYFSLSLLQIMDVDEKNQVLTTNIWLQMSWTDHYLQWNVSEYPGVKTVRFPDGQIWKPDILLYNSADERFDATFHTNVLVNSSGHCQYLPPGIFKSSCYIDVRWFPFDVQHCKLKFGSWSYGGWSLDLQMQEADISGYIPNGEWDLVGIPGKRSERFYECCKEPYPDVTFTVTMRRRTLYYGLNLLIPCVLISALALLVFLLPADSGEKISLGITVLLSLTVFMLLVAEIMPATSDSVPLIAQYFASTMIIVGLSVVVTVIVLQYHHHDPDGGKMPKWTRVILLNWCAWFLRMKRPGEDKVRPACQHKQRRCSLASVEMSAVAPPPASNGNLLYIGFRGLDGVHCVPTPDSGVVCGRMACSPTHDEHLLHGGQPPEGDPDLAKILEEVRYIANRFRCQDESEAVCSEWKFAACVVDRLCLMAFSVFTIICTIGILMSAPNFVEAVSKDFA
How it was run: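 GH3 cells recombinantly expressing human α7 nAChR; agonist activity. Each compound run in duplicate. EC50 taken from individual 8-point concentration-response curves and expressed as pEC50, with Emax given in %.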

[4] = biological target: T1, 5-hydroxytryptamine receptor 3A (Homo sapiens, UniProt P46098); experiment: Antagonist activity at human 5HT3 receptor by calcium influx assay; assay type: functional
T1 sequence (P46098 whole entry): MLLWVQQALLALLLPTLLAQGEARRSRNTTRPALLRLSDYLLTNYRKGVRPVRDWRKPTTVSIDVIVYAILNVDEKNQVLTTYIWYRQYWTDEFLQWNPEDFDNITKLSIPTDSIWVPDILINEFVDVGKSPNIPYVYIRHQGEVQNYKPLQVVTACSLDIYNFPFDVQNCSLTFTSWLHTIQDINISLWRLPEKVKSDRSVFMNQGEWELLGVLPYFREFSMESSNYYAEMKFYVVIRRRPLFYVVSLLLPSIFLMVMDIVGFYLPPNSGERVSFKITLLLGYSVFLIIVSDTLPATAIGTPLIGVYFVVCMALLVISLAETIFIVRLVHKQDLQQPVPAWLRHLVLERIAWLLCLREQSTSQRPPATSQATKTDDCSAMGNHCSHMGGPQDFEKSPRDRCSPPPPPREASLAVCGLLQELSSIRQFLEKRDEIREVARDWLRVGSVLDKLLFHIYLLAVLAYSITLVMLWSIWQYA

Mus musculus [5] = experiment: Plasma concentration in DBA/2 mouse at 30 umol/kg, po after 4 hrs; assay type: ADME, organism-based; details: in vivo; how it was run: as §1
[6] = Metabolic stability in mouse liver microsomes assessed as hepatic extraction ratio; assay type: ADME, Microsome; details: read-out: Activity
How it was run: (§2)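 Compound incubated with mouse or human liver microsomes. In vitro hepatic extraction ratio reported as % compound depleted at the end of the experiment; half-life also given.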

Homo sapiens [7] = species: Homo sapiens; experiment: Selectivity for human alpha4beta2 nAChR over human alpha7 nAChR
Mus musculus [8] = experiment: Plasma concentration in DBA/2 mouse at 30 umol/kg, po after 1 hr; assay type: ADME, organism-based; details: in vivo; how it was run: as §1
Brain [9] = experiment: Drug level in DBA/2 mouse brain at 30 umol/kg, po after 1 hr; assay type: ADME, organism-based; details: in vivo; how it was run: as §1
[10] = biological target: Neuronal acetylcholine receptor; alpha4/beta2 (Homo sapiens, UniProt P17787+P43681); experiment: Antagonist activity at human alpha4beta2 nAChR expressed in HEK293 cells by calcium influx assay; assay type: functional, cell-based
Sequence of Neuronal acetylcholine receptor; alpha4/beta2 (P17787 whole entry): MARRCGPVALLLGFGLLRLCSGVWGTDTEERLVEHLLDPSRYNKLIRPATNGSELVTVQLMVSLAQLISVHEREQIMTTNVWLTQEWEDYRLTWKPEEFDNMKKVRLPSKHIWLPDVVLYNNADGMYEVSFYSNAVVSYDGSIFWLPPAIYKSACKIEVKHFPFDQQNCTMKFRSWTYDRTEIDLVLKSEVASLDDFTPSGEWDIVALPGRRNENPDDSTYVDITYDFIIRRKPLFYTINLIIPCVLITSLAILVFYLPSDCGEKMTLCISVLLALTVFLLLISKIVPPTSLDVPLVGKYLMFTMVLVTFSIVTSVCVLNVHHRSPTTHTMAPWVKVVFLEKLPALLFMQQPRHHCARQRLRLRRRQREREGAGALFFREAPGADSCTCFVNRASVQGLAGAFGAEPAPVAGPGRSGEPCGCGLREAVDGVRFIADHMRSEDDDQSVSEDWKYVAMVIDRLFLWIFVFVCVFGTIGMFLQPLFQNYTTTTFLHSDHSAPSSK
Sequence of Neuronal acetylcholine receptor; alpha4/beta2 (P43681 whole entry): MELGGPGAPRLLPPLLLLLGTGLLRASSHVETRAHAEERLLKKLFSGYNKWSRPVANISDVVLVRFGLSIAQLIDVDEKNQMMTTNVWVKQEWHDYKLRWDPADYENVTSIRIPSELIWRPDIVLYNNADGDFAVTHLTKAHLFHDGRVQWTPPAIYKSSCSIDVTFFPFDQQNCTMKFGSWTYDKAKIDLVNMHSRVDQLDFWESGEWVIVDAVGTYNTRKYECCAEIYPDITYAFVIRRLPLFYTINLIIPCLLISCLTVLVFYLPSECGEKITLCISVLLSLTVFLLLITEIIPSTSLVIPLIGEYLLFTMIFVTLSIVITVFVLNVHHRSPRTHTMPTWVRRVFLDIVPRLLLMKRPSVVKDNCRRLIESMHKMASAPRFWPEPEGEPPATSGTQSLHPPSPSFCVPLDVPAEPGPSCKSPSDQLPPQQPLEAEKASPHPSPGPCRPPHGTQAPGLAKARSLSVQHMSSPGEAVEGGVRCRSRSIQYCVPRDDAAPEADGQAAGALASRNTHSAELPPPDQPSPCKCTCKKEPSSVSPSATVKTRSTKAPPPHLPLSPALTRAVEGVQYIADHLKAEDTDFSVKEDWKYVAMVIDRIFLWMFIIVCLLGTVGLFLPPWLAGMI

Homo sapiens [11] = species: Homo sapiens; experiment: Selectivity for human alpha-1-beta-1-gamma-delta nAChR over human alpha7 nAChR
Homo sapiens [12] = species: Homo sapiens; experiment: Selectivity for human alpha3beta4 nAChR over human alpha7 nAChR
[13] = biological target: Acetylcholine receptor; alpha1/beta1/delta/gamma (Homo sapiens, UniProt P02708+P07510+P11230+Q07001); experiment: Antagonist activity at human alpha-1-beta-1-gamma-delta nAChR expressed in human TE671 cells by calcium influx assay; assay type: functional, cell-based, TE-671
Sequence of Acetylcholine receptor; alpha1/beta1/delta/gamma (P02708 whole entry): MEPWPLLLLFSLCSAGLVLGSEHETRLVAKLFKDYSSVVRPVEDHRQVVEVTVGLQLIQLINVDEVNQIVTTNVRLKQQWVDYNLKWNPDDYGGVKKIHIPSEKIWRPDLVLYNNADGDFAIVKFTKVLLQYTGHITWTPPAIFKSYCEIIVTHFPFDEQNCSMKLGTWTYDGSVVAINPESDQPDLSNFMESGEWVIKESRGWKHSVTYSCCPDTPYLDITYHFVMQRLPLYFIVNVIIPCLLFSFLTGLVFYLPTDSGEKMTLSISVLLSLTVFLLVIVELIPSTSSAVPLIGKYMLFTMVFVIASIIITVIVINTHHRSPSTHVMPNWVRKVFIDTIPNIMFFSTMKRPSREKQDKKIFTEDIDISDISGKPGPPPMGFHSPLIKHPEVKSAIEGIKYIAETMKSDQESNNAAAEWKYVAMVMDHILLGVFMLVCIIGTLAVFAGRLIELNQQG
Sequence of Acetylcholine receptor; alpha1/beta1/delta/gamma (P07510 whole entry): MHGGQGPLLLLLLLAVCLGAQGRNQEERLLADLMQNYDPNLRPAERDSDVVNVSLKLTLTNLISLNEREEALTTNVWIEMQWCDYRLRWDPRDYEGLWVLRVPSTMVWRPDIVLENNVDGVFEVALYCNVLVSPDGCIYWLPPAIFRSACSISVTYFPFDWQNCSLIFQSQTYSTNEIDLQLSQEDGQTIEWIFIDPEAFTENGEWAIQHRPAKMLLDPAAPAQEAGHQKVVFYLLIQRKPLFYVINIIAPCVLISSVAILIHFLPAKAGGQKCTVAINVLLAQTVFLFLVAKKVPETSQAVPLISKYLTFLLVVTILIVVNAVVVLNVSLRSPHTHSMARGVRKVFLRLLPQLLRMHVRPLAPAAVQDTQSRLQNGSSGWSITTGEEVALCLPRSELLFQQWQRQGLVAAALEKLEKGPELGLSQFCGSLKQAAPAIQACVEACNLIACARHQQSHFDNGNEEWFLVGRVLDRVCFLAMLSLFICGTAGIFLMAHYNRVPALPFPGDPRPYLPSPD
Sequence of Acetylcholine receptor; alpha1/beta1/delta/gamma (P11230 whole entry): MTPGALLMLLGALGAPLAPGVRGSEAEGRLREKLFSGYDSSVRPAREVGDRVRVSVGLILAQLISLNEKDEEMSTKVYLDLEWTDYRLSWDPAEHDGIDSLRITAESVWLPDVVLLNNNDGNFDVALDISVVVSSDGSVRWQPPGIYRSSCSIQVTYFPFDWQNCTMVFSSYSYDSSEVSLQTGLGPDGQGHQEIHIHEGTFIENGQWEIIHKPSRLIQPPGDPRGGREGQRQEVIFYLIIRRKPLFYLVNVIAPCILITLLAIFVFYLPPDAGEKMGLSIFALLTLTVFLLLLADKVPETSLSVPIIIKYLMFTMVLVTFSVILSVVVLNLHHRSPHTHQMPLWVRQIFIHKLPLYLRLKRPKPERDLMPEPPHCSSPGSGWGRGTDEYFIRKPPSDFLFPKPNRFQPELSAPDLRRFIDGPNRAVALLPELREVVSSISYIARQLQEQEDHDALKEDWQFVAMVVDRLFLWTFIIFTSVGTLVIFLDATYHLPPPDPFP
Sequence of Acetylcholine receptor; alpha1/beta1/delta/gamma (Q07001 whole entry): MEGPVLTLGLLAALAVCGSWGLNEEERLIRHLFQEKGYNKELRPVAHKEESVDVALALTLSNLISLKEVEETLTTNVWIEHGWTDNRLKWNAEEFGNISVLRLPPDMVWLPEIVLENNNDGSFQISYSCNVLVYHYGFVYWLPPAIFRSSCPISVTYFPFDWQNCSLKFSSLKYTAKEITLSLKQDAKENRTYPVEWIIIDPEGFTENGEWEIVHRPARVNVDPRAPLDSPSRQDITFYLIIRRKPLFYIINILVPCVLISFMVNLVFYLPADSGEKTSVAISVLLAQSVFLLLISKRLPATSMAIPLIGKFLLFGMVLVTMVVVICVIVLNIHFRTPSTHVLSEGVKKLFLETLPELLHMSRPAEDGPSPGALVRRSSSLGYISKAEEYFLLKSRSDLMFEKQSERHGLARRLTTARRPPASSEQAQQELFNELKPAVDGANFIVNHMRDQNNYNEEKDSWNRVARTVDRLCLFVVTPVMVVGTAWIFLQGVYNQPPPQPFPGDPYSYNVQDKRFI

[14] = biological target: Neuronal acetylcholine receptor; alpha3/beta4 (Homo sapiens, UniProt P30926+P32297); experiment: Antagonist activity at human alpha3beta4 nAChR expressed in HEK293 cells by calcium influx assay; assay type: functional, cell-based
Sequence of Neuronal acetylcholine receptor; alpha3/beta4 (P30926 whole entry): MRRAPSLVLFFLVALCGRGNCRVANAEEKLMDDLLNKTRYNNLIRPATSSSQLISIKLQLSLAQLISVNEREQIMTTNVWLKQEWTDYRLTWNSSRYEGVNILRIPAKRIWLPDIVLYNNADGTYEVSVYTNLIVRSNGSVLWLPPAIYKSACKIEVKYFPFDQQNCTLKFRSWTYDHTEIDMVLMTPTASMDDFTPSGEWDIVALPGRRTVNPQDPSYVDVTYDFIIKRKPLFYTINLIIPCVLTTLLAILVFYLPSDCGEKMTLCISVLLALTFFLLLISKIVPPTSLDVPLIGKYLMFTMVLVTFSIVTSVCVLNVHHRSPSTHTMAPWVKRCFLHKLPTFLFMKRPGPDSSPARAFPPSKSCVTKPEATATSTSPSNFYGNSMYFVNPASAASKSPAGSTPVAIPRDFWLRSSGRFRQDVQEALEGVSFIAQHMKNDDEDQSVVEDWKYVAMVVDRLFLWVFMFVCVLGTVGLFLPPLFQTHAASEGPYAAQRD
Sequence of Neuronal acetylcholine receptor; alpha3/beta4 (P32297 whole entry): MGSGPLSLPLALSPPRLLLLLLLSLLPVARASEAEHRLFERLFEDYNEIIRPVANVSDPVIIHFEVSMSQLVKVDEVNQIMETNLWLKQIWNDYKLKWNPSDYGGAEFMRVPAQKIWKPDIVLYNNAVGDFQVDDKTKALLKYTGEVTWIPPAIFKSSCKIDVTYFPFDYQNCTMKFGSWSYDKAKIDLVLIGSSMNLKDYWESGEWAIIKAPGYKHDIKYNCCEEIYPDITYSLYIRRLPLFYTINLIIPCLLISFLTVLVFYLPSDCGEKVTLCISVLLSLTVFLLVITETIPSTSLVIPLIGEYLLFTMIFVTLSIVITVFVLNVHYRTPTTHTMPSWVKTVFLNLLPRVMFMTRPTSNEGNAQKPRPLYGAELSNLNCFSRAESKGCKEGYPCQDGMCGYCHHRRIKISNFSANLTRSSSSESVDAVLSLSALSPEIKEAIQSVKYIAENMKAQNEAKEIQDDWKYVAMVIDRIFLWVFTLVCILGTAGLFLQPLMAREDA

[15] = Metabolic stability in human liver microsomes assessed as hepatic extraction ratio; assay type: ADME, Microsome; details: read-out: Activity; how it was run: as §2
[16] = Octanol-water partition coefficient, log P of the compound; assay type: physicochemical

What does the source list for `CN1C(=O)[C@@H](CN2CCCCC2)C[C@H]1C#Cc1ccc2occc2c1` (relative stereo)?
Ratio (Homo sapiens [1]): 17000; Drug uptake (Brain [2]): 3676 pmol/g; pEC50 [3]: 8.10; Emax [3]: 90%; pIC50 [4]: 4.00; Cp (Mus musculus [5]): 544 pmol/g; hepatic extraction ratio [6]: 0.67; Ratio (Homo sapiens [7]): 660; Cp (Mus musculus [8]): 1001 pmol/g; Drug uptake (Brain [9]): 6533 pmol/g; pIC50 [10]: 5.30; Ratio (Homo sapiens [11]): 17000; Ratio (Homo sapiens [12]): 123; pIC50 [13]: 4.00; pIC50 [14]: 6.10; hepatic extraction ratio [15]: 0.68; logP [16]: 3.9

Which results are given for `Cc1ccccc1C#C[C@@H]1C[C@H](CN2CCCCC2)C(=O)N1C` (relative stereo)?
pEC50 [3]: 7.80; Emax [3]: 83%; Ratio (Homo sapiens [12]): 104

What does the source list for `CN1C(=O)[C@@H](CN2CCCCC2)C[C@H]1c1ccccc1Cl`?
pEC50 [3]: 6.10; Emax [3]: 89%

With `CN1C(=O)[C@@H](CN2CCCCC2)C[C@H]1c1ccc(Cl)cc1` (relative stereo) as the molecule, how does the pEC50 [3] read?
Its pEC50 is 6.00.

What about the Emax [3] of the same molecule?
The Emax was 110%.

Which results are given for `Cc1cc([C@@H]2C[C@H](CN3CCCCC3)C(=O)N2C)sc1-c1ccccc1Cl` (relative stereo)?
pEC50 [3]: 6.20; Emax [3]: 81%

Which results are given for `Cc1ccc([C@@H]2C[C@H](CN3CCCCC3)C(=O)N2C)cc1` (relative stereo)?
pEC50 [3]: 6.20; Emax [3]: 114%

Which Ratio (Homo sapiens [1]) does the source give for `CN1C(=O)[C@@H](CN2CCCCC2)C[C@H]1C#Cc1ccc2c(ccn2C)c1` (relative stereo) here?
The Ratio was 3220.

And the pEC50 [3]?
Its pEC50 is 8.10.

What about the Emax [3] of the same molecule?
The Emax was 100%.

And the pIC50 [4]?
Its pIC50 is 4.60.

And the Ratio (Homo sapiens [7])?
Its Ratio is 232.

What about the pIC50 [10] of the same molecule?
Its pIC50 is 5.70.

And the Ratio (Homo sapiens [11])?
The Ratio was 431.

What about the Ratio (Homo sapiens [12]) of the same molecule?
Its Ratio is 111.

And the pIC50 [13]?
Its pIC50 is 5.40.

And the pIC50 [14]?
The pIC50 was 6.00.

What does the source list for `COc1ccc(/C=C2\CCCN=C2c2cccnc2)c(OC)c1` [GTS-21]?
pEC50 [3]: 5.70; Emax [3]: 71%

Which results are given for `CN1C(=O)[C@@H](CN2CCCCC2)C[C@H]1c1cccc(Cl)c1` (relative stereo)?
pEC50 [3]: 6.00; Emax [3]: 102%

Which results are given for `CN1C(=O)[C@@H](CN2CCCCC2)C[C@H]1c1ccc(-c2ccccc2F)cc1` (relative stereo)?
pEC50 [3]: 6.50; Emax [3]: 47%

With `CN1C(=O)[C@@H](CN2CCCCC2)C[C@H]1c1nc(-c2ccccc2Cl)c[nH]1` (relative stereo) as the molecule, how does the pEC50 [3] read?
The pEC50 was 5.90.

And the Emax [3]?
The Emax was 61%.

Which results are given for `CN1C(=O)[C@@H](CN2CCCCC2)C[C@H]1c1ccc(C2CCCC2)cc1` (relative stereo)?
pEC50 [3]: 6.50; Emax [3]: 28%

With `CN1C(=O)[C@@H](CN2CCCCC2)C[C@H]1c1ccc(Br)cc1` (relative stereo) as the molecule, how does the pEC50 [3] read?
The pEC50 was 6.20.

What about the Emax [3] of the same molecule?
Its Emax is 89%.

Which results are given for `COc1ccccc1[C@@H]1C[C@H](CN2CCCCC2)C(=O)N1C` (relative stereo)?
pEC50 [3]: 5.90; Emax [3]: 107%

With `O=C1NC[C@@]2(CN3CCC2CC3)O1` as the molecule, how does the pEC50 [3] read?
The pEC50 was 6.40.

And the Emax [3]?
The Emax was 104%.

Which results are given for `CN1C(=O)[C@@H](CN2CCCCC2)C[C@H]1c1nc(-c2ccccc2Cl)cn1C` (relative stereo)?
pEC50 [3]: 6.20; Emax [3]: 47%

With `CN1C(=O)[C@@H](CN2CCCCCC2)C[C@H]1c1ccccc1Cl` (relative stereo) as the molecule, how does the pEC50 [3] read?
Its pEC50 is 5.70.

What about the Emax [3] of the same molecule?
The Emax was 82%.

With `CN1C(=O)[C@@H](CN2CCCCC2)C[C@H]1C#Cc1ccccc1Cl` as the molecule, how does the pEC50 [3] read?
The pEC50 was 7.60.

And the Emax [3]?
The Emax was 89%.

What about the Ratio (Homo sapiens [12]) of the same molecule?
Its Ratio is 52.

With `COc1ccc([C@@H]2C[C@H](CN3CCCCC3)C(=O)N2C)cc1` (relative stereo) as the molecule, how does the pEC50 [3] read?
The pEC50 was 5.90.

What about the Emax [3] of the same molecule?
The Emax was 124%.

Which results are given for `Clc1ccc([C@@H]2C[C@H]3CC[C@@H]2N3)cn1` [(+)-EPIBATIDINE]?
pEC50 [3]: 7.40; Emax [3]: 100%

With `CN1C(=O)[C@@H](CN2CCCCC2)C[C@H]1c1ccc(C2CCCCC2)cc1` (relative stereo) as the molecule, how does the pEC50 [3] read?
Its pEC50 is 6.50.

And the Emax [3]?
Its Emax is 60%.

With `COc1cccc([C@@H]2C[C@H](CN3CCCCC3)C(=O)N2C)c1` (relative stereo) as the molecule, how does the pEC50 [3] read?
The pEC50 was 5.90.

What about the Emax [3] of the same molecule?
Its Emax is 128%.

Which results are given for `CN1C(=O)[C@@H](CN2CCCCC2)C[C@H]1c1ccc(-c2ccccc2Cl)cc1` (relative stereo)?
pEC50 [3]: 6.90; Emax [3]: 62%; Ratio (Homo sapiens [12]): 3

Which Ratio (Homo sapiens [1]) does the source give for `CN1C(=O)[C@@H](CN2CCCCC2)C[C@H]1C#Cc1ccc2c(c1)CCO2` (relative stereo) here?
Its Ratio is 5390.

What about the pEC50 [3] of the same molecule?
The pEC50 was 8.10.

What about the Emax [3] of the same molecule?
Its Emax is 80%.

And the pIC50 [4]?
Its pIC50 is 4.30.

And the Ratio (Homo sapiens [7])?
Its Ratio is 1260.

What about the pIC50 [10] of the same molecule?
The pIC50 was 5.00.

And the Ratio (Homo sapiens [11])?
Its Ratio is 773.

What about the Ratio (Homo sapiens [12]) of the same molecule?
Its Ratio is 154.

What about the pIC50 [13] of the same molecule?
The pIC50 was 5.20.

And the pIC50 [14]?
Its pIC50 is 6.00.

What does the source list for `CN1C(=O)[C@@H](CN2CCCCC2)C[C@H]1c1cnc(-c2ccccc2Cl)s1` (relative stereo)?
pEC50 [3]: 7.60; Emax [3]: 89%; Ratio (Homo sapiens [12]): 14

What does the source list for `COc1cccc([C@@H]2C[C@H](CN3CCCC3)C(=O)N2C)c1` (relative stereo)?
pEC50 [3]: 5.10; Emax [3]: 80%

What does the source list for `CN1C(=O)[C@@H](CN2CCCCC2)C[C@H]1c1ccc(-c2ccccc2Cl)s1` (relative stereo)?
pEC50 [3]: 7.50; Emax [3]: 79%; Ratio (Homo sapiens [12]): 26

With `CN1CCC[C@H]1c1cccnc1` as the molecule, how does the Emax [3] read?
The Emax was 100%.

With `CN1C(=O)[C@@H](CN2CCCCC2)C[C@H]1c1ccc(-c2ccccc2)cc1` as the molecule, how does the pEC50 [3] read?
The pEC50 was 5.90.

What about the Emax [3] of the same molecule?
Its Emax is 61%.
